Assays:
[1] = target: T1, NTPDase1 (ectonucleoside triphosphate diphosphohydrolase 1) (Homo sapiens, UniProt P49961); assay: Stability assessed as human NTPDase1-mediated compound hydrolysis; assay type: ADME; conditions: human NTPDase1 enzyme, read-out: Drug degradation
T1 sequence (P49961 whole entry): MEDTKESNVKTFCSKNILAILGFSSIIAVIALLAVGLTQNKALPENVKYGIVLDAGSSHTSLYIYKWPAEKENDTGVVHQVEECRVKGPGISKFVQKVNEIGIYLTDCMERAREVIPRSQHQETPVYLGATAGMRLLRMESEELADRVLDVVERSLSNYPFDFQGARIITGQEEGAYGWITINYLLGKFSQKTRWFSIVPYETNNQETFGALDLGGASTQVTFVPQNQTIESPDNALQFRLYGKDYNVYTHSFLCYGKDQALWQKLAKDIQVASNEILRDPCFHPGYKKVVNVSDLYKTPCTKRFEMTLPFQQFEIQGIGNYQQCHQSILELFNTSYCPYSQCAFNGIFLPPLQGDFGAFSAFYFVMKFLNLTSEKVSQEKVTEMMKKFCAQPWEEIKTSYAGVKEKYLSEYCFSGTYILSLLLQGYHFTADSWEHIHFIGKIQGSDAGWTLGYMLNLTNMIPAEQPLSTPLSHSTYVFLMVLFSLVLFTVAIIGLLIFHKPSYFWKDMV
In short: (§1)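 Each analogue offered as substrate to recombinant human NTPDase (COS-7 transfected cell protein extracts) at 37 °C, pH 7.4 Ca2+/Tris medium, 15 min; Pi released measured by malachite green at 630 nm; hydrolysis expressed relative to ATP set as 100%; mean ± SD of three independent experiments, each in duplicate.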

[2] = target: T2, Ectonucleoside triphosphate diphosphohydrolase 2 (Homo sapiens) (UniProt Q9Y5L3); assay: Inhibition of recombinant human NTPDase2 transfected in COS-7 cells using ATP substrate at 100 uM relative to control; assay type: cell-based
T2 sequence (whole entry): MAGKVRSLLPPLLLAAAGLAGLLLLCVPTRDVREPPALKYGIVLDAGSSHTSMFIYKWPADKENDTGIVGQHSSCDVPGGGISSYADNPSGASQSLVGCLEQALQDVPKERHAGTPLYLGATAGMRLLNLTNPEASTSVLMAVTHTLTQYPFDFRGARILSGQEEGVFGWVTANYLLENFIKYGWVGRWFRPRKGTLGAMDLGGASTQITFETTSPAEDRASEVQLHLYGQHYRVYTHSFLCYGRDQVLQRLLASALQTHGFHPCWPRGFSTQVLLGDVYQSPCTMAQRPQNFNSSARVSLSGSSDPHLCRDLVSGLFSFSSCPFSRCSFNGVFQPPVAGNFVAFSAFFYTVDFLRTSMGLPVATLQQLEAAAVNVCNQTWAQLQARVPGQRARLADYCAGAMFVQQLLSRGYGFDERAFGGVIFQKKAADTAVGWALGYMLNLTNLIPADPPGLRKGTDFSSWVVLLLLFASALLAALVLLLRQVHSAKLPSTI
In short: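 Extracts of COS-7 cells expressing human NTPDase2, preincubated 3 min at 37 °C in 5 mM CaCl2/80 mM Tris pH 7.4; ATP and compound both 100 μM; stopped at 15 min with malachite green, Pi at 630 nm; ATP alone set as 100%; mean ± SD of three experiments in triplicate.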

[3] = target: T3, NTPDase2 (ectonucleoside triphosphate diphosphohydrolase 2) (Homo sapiens, UniProt Q9Y5L3); assay: Stability assessed as human NTPDase2-mediated compound hydrolysis; assay type: ADME; conditions: human NTPDase2 enzyme, read-out: Drug degradation; in short: as §1
T3 sequence (Q9Y5L3 whole entry): T2 sequence (whole entry)

[4] = Stability assessed as human compound hydrolysis; conditions: read-out: Drug degradation
[5] = target: T4, NTPDase3 (ectonucleoside triphosphate diphosphohydrolase 3) (Homo sapiens, UniProt O75355); assay: Stability assessed as human NTPDase3-mediated compound hydrolysis; assay type: ADME; conditions: human NTPDase3 enzyme, read-out: Drug degradation; in short: as §1
T4 sequence (O75355 whole entry): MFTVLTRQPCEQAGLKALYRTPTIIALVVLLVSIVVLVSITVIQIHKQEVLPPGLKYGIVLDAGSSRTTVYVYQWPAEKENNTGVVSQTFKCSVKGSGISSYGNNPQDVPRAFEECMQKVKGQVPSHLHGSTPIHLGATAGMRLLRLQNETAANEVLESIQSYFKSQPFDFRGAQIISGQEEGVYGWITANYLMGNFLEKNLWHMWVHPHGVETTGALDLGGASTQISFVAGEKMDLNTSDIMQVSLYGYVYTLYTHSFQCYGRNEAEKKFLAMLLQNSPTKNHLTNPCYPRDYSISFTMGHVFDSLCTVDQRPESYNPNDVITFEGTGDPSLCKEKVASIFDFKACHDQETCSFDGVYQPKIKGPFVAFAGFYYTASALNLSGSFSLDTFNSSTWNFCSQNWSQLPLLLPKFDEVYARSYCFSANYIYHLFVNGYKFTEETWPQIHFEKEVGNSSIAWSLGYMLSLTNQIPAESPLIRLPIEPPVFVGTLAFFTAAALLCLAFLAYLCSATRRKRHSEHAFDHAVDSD

[6] = target: T5, Ectonucleoside triphosphate diphosphohydrolase 2 (Homo sapiens, UniProt Q9Y5L3); assay: Inhibition of recombinant human NTPDase2 transfected in COS-7 cells using ATP substrate; assay type: cell-based
T5 sequence (Q9Y5L3 whole entry): T2 sequence (whole entry)

[7] = target: T6, Ectonucleotide pyrophosphatase/phosphodiesterase family member 1 (Homo sapiens) (UniProt P22413); assay: Inhibition of human NPP1 using pNP-TMP substrate relative to control; conditions: concentration not given here
T6 sequence (whole entry): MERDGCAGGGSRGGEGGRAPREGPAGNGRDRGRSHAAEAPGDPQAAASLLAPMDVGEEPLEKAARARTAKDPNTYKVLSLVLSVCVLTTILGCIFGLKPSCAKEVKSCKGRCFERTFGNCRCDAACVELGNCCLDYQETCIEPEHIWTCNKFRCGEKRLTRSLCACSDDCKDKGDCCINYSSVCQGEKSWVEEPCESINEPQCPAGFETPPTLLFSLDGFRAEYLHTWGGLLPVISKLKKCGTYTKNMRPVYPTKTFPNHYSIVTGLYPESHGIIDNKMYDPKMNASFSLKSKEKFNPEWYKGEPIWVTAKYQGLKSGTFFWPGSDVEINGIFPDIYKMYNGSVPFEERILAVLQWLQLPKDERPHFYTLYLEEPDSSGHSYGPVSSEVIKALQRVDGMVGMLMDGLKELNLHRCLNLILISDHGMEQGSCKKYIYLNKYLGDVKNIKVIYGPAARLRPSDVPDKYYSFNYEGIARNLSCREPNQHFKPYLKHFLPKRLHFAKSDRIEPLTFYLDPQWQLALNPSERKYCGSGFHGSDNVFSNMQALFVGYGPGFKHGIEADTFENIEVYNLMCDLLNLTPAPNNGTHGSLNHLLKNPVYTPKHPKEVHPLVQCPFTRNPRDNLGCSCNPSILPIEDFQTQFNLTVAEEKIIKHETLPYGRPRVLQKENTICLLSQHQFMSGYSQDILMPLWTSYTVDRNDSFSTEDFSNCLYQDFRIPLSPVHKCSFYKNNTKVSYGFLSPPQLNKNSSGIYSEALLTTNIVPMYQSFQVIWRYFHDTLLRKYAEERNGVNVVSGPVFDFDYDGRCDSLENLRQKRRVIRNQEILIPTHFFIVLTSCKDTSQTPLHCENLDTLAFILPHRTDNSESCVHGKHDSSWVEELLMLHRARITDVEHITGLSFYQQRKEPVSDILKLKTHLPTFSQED
In short: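 Extract of COS-7 cells transfected with human NPP1, preincubated 3 min at 37 °C in 1 mM CaCl2, 140 mM NaCl, 5 mM KCl, 50 mM Tris pH 8.5; started with 100 μM pNP-TMP, compound 100 μM; p-nitrophenol read at 410 nm after 15 min; activity without compound = 100%; mean ± SD, three experiments in triplicate.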

[8] = target: 5'-nucleotidase (Homo sapiens) (UniProt P21589); assay: Inhibition of AMPase activity of human ecto-5'-nucleotidase using AMP substrate relative to control; conditions: concentration not given here
In short: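 Human ecto-5′-nucleotidase in protein extracts of transfected COS-7 cells; 3 min preincubation at 37 °C in 5 mM CaCl2/80 mM Tris pH 7.4 (or Tris-Ringer); started with 100 μM AMP, compound also 100 μM; stopped after 15 min with malachite green, Pi read at 630 nm; activity without compound set as 100%; mean ± SD, three experiments in triplicate.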

Chain of 5'-nucleotidase (Homo sapiens) (P21589 whole entry): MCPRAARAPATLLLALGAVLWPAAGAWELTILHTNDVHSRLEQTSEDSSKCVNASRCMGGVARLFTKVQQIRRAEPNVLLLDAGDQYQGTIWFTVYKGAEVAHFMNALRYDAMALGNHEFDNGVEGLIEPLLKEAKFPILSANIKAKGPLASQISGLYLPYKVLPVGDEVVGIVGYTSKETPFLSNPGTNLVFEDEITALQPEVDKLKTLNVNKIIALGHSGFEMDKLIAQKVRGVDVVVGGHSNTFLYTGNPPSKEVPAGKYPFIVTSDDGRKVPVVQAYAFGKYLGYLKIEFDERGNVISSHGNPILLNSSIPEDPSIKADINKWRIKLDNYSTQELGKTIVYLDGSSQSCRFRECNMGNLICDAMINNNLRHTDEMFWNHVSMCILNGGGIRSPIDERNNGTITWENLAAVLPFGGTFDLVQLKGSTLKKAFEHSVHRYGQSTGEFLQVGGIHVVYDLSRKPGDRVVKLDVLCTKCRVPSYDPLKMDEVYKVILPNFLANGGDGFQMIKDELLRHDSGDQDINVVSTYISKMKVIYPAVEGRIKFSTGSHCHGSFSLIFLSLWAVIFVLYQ

SMILES	metabolised [1] [%]	inhibition [2] [%]	metabolised [3] [%]	metabolised [4] [%]	metabolised [5] [%]	IC50 [6] [µM]	Ki [6] [µM]	inhibition [7] [%]	inhibition [8] [%]
CCN(CC)c1ncnc2c1ncn2[C@@H]1O[C@H](COP(=O)(O)OP(=O)(O)OP(=O)(O)O)[C@@H](O)[C@H]1O	22	42	0	20	2				
O=P(O)(O)OC[C@H]1O[C@@H](n2cnc3c(N(Cc4ccccc4)Cc4ccccc4)ncnc32)[C@H](O)[C@@H]1O	6	10	3	5	10				
CN(C)c1ncnc2c1ncn2[C@@H]1O[C@H](COP(=O)(O)OP(=O)(O)OP(=O)(O)O)[C@@H](O)[C@H]1O	74		73						
CCCCCCSc1nc(N)c2ncn([C@@H]3O[C@H](COP(=O)(O)OP(=O)(O)CP(=O)(O)O)[C@@H](O)[C@H]3O)c2n1	2.3	70	2.8		0.8	40	21	> 50	10
O=P(O)(O)OP(=O)(O)OP(=O)(O)OC[C@H]1O[C@@H](n2cnc3c(N(Cc4ccccc4)Cc4ccccc4)ncnc32)[C@H](O)[C@@H]1O	14	0	3	13	8				
CN(C)c1ncnc2c1ncn2[C@@H]1O[C@H](COP(=O)(O)O)[C@@H](O)[C@H]1O	0		0	2	4				

The remaining lines, values ahead:

metabolised [1] [%]	inhibition [2] [%]	metabolised [3] [%]	metabolised [4] [%]	metabolised [5] [%]	IC50 [6] [µM]	Ki [6] [µM]	inhibition [7] [%]	inhibition [8] [%]	SMILES
87		77							CNc1ncnc2c1ncn2[C@@H]1O[C@H](COP(=O)(O)OP(=O)(O)OP(=O)(O)O)[C@@H](O)[C@H]1O
44		11.5							CCCCCCSc1nc(N)c2nnn([C@@H]3O[C@H](COP(=O)(O)OP(=O)(O)OP(=O)(O)O)[C@@H](O)[C@H]3O)c2n1
73		38.5							Nc1ncnc2c1nnn2[C@@H]1O[C@H](COP(=O)(O)OP(=O)(O)OP(=O)(O)O)[C@@H](O)[C@H]1O

From ChEMBL document CHEMBL3352222, “2-Hexylthio-β,γ-CH2-ATP is an effective and selective NTPDase2 inhibitor” (J Med Chem, 2014)
